Measured values: ChEMBL document CHEMBL1153402, “Pyrido[2,3-e]-1,2,4-triazolo[4,3-a]pyrazin-1-one as a new scaffold to develop potent and selective human A3 adenosine receptor antagonists. Synthesis, pharmacological evaluation, and ligand-receptor modeling studies” (J Med Chem, 2009)

Tests used:
Adenosine receptor A3 = target: T1, Adenosine receptor A3 (Homo sapiens, UniProt P0DMS8); assay: Displacement of [125I]AB-MECA from human cloned adenosine A3 receptor expressed in CHO cells; assay type: cell-based
T1 sequence (P0DMS8 whole entry): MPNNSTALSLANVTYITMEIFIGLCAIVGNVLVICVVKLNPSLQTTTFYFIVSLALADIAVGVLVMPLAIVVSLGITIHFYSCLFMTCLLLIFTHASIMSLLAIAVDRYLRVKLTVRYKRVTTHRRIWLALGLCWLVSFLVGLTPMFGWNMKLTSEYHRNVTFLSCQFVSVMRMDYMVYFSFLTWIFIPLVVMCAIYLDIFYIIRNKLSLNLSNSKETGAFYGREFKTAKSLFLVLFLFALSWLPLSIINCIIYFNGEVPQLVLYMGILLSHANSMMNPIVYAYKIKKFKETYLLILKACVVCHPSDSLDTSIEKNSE

Adenosine receptor A1 [1] = target: T2, Adenosine receptor A1 (Bos taurus, UniProt P28190); assay: Displacement of [3H]DPCPX from bovine brain cortical membrane adenosine A1 receptor
T2 sequence (P28190 whole entry): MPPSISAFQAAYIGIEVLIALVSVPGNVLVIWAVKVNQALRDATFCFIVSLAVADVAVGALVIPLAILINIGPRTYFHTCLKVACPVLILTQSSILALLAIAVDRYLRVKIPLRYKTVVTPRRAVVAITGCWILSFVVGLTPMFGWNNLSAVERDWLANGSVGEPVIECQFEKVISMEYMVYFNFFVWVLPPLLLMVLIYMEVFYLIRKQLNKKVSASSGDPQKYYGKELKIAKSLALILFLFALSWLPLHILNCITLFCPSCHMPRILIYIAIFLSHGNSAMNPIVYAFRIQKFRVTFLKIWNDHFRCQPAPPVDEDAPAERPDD

[2] = Displacement of [3H]CGS 21680 from bovine striatal membrane adenosine A2A receptor; parameters: species or system Bos taurus
[3] = target: T3, Adenosine receptor A1 (Bos taurus) (UniProt P28190); assay: Displacement of [3H]DPCPX from bovine brain cortical membrane adenosine A1 receptor at 10 uM
T3 sequence (whole entry): T2 sequence (P28190 whole entry)

Bos taurus [4] = organism: Bos taurus; assay: Displacement of [3H]CGS 21680 from bovine striatal membrane adenosine A2A receptor at 10 uM
[5] = target: T4, Adenosine receptor A3 (Homo sapiens) (UniProt P0DMS8); assay: Displacement of [125I]AB-MECA from human cloned adenosine A3 receptor expressed in CHO cells at 1 uM; assay type: cell-based
T4 sequence (whole entry): T1 sequence (P0DMS8 whole entry)
Outline: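 IC50 from five displacer concentrations, each in triplicate, by nonlinear regression; Ki by Cheng–Prusoff. Ki as mean of four separate assays, each in triplicate; single-point values as percent inhibition of specific binding at 1 μM.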

[6] = target: T5, Adenosine receptor A1 (Homo sapiens) (UniProt P30542); assay: Displacement of [3H]DPCPX from human cloned adenosine A1 receptor expressed in CHO cells at 10 uM; assay type: cell-based
T5 sequence (whole entry): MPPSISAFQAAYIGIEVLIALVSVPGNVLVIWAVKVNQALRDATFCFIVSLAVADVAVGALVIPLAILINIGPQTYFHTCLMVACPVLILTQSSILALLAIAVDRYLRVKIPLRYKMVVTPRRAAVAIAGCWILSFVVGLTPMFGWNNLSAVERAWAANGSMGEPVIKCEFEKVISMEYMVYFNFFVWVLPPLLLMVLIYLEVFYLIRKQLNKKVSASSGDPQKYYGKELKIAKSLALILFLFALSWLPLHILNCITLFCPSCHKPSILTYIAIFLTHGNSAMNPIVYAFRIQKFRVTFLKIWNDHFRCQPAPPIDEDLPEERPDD
Outline: (§1)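 CHO cell membranes stably expressing hA1 or hA2A; radioligands [3H]DPCPX (hA1, Kd 3 nM) and [3H]NECA (hA2A, Kd 30 nM). IC50 from five displacer concentrations in triplicate, nonlinear regression; Ki by Cheng–Prusoff; four separate assays. Single-point values as percent inhibition of specific binding at 10 μM.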

Adenosine receptor A2a [7] = target: T6, Adenosine receptor A2a (Homo sapiens, UniProt P29274); assay: Displacement of [3H]NECA from human cloned adenosine A2A receptor expressed in CHO cells at 10 uM; assay type: cell-based; outline: as §1
[8] = target: T3, Adenosine receptor A1 (Bos taurus); assay: Displacement of [3H]DPCPX from bovine brain cortical membrane adenosine A1 receptor at 20 uM
Outline: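 Bovine cerebral cortical membranes; [3H]DPCPX displacement (Kd 0.3 nM). IC50 from five displacer concentrations in triplicate; Ki by Cheng–Prusoff, mean of four assays.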

Bos taurus [9] = organism: Bos taurus; assay: Displacement of [3H]CGS 21680 from bovine striatal membrane adenosine A2A receptor at 20 uM
Outline: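 IC50 from five concentrations in triplicate, nonlinear regression; Ki via Cheng–Prusoff from four assays. Single-point values as percent inhibition at 20 μM.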

Adenosine receptor A2a [10] = target: T6, Adenosine receptor A2a; assay: Displacement of [3H]NECA from human cloned adenosine A2A receptor expressed in CHO cells; assay type: cell-based
Adenosine receptor A1 [11] = target: T7, Adenosine receptor A1 (Homo sapiens, UniProt P30542); assay: Displacement of [3H]DPCPX from human cloned adenosine A1 receptor expressed in CHO cells; assay type: cell-based
T7 sequence (P30542 whole entry): T5 sequence (whole entry)

T6 sequence (P29274 whole entry): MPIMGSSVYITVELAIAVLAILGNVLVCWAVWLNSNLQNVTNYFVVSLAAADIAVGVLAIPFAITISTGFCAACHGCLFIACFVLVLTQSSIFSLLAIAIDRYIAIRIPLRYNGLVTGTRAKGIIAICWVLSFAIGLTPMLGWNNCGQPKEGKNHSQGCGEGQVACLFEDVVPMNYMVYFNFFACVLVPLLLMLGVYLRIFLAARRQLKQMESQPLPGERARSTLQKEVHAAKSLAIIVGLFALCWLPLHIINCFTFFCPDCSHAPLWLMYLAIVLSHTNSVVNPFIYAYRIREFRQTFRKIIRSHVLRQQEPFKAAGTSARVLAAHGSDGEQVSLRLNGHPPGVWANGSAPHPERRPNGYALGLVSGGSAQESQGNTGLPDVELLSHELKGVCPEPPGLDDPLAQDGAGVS

`Nc1nc2ncccc2n2c(=O)n(-c3ccccc3)nc12` gave a Ki (Adenosine receptor A3) of 0.656 µM, a Ki (Adenosine receptor A1 [1]) of 0.0031 µM and a Ki [2] of 0.0926 µM.
In the case of `O=C(c1ccccc1)N(C(=O)c1ccccc1)c1nc2c([N+](=O)[O-])cccc2n2c(=O)n(-c3ccccc3)nc12`, the Activity [3] is reported as 39%, the Activity (Bos taurus [4]) is reported as 0% and the Activity [5] is reported as 27%.
`COc1ccc(-n2nc3c(NC(C)=O)nc4ncccc4n3c2=O)cc1` showed a Ki (Adenosine receptor A3) of 0.041 µM, an Activity [6] of 48% and an Activity (Adenosine receptor A2a [7]) of 29%. For the same compound, the Activity [8] was 56% and the Activity (Bos taurus [9]) was 19%.
For `O=c1n(-c2ccccc2)nc2c(NC3CCCC3)nc3ncccc3n12`, the Ki (Adenosine receptor A3) was 0.0084 µM, the Activity [6] was 36% and the Ki (Adenosine receptor A2a [10]) was 0.208 µM. It also gave a Ki (Adenosine receptor A1 [1]) of 0.00047 µM and a Ki [2] of 0.51 µM.
In the case of `CCOC(=O)c1ccc(-n2nc3c(N)nc4ncccc4n3c2=O)cc1`, the Activity [8] is reported as 39%, the Activity (Bos taurus [9]) is reported as 17% and the Activity [5] is reported as 0%.
In the case of `COc1ccc(-n2nc3c(N(C(=O)c4ccccc4)C(=O)c4ccccc4)nc4c([N+](=O)[O-])cccc4n3c2=O)cc1`, the Activity [3] is reported as 20% and the Activity (Bos taurus [4]) is reported as 0%.
With `O=C(O)c1ccc(-n2nc3c(=O)[nH]c4ncccc4n3c2=O)cc1` the Activity [8] was 30%, the Activity (Bos taurus [9]) was 7% and the Activity [5] was 0%.
Compound `O=C(Nc1nc2ncccc2n2c(=O)n(-c3ccccc3)nc12)c1ccccc1` has a Ki (Adenosine receptor A3) of 0.0703 µM, an Activity [6] of 8% and a Ki (Adenosine receptor A2a [10]) of 2.24 µM. It also gave a Ki (Adenosine receptor A1 [1]) of 0.152 µM and a Ki [2] of 7.1 µM.
Compound `COc1ccc(-n2nc3c(=O)[nH]c4ncccc4n3c2=O)cc1` has a Ki (Adenosine receptor A3) of 0.0033 µM, a Ki (Adenosine receptor A1 [11]) of 0.114 µM and an Activity [8] of 26%. It also gave an Activity (Bos taurus [9]) of 0%.
`O=c1[nH]c2ncccc2n2c(=O)n(-c3ccc(O)cc3)nc12` gave a Ki (Adenosine receptor A1 [1]) of 0.449 µM, an Activity (Bos taurus [9]) of 0% and an Activity [5] of 32%.
For `Nc1nc2c([N+](=O)[O-])cccc2n2c(=O)n(-c3ccc(O)cc3)nc12`, the Activity [5] was 45%.
`CCCn1c(=O)c2[nH]c(C3CCCC3)nc2n(CCC)c1=O` [1,3-DIPROPYL-8-CYCLOPENTYLXANTHINE [DPCPX]] showed a Ki [2] of 0.337 µM.
`CCOC(=O)c1ccc(-n2nc3c(=O)[nH]c4ncccc4n3c2=O)cc1` gave an Activity [8] of 16%, an Activity (Bos taurus [9]) of 0% and an Activity [5] of 0%.
In the case of `COc1ccc(-n2nc3c(N)nc4ncccc4n3c2=O)cc1`, the Ki (Adenosine receptor A3) is reported as 0.158 µM, the Ki (Adenosine receptor A1 [1]) is reported as 1.1 µM and the Ki [2] is reported as 0.413 µM.
`Nc1nc2ncccc2n2c(=O)n(-c3ccc(O)cc3)nc12` showed a Ki (Adenosine receptor A3) of 1.34 µM, a Ki (Adenosine receptor A1 [1]) of 0.112 µM and a Ki [2] of 0.832 µM.
With `O=C(Nc1nc2c([N+](=O)[O-])cccc2n2c(=O)n(-c3ccccc3)nc12)c1ccccc1` the Activity [3] was 32% and the Activity (Bos taurus [4]) was 0%.
In the case of `O=c1[nH]c2ncccc2n2c(=O)n(-c3ccccc3)nc12`, the Ki (Adenosine receptor A3) is reported as 0.251 µM, the Activity (Adenosine receptor A2a [7]) is reported as 0% and the Ki (Adenosine receptor A1 [1]) is reported as 0.145 µM. For the same compound, the Activity (Bos taurus [9]) was 12%.
Work on `CC(=O)Nc1nc2ncccc2n2c(=O)n(-c3ccccc3)nc12` yielded a Ki (Adenosine receptor A3) of 0.138 µM, a Ki (Adenosine receptor A1 [1]) of 0.014 µM and an Activity (Bos taurus [9]) of 59%.
`Nc1nc2ncccc2n2c(=O)n(-c3ccc(F)cc3)nc12` gave a Ki (Adenosine receptor A3) of 0.49 µM, a Ki (Adenosine receptor A1 [1]) of 0.181 µM and a Ki [2] of 1.51 µM.
In the case of `COc1ccc(-n2nc3c(NC(C)=O)nc4c([N+](=O)[O-])cccc4n3c2=O)cc1`, the Activity [3] is reported as 0%, the Activity (Bos taurus [4]) is reported as 7% and the Activity [5] is reported as 36%.
Compound `CC(=O)Nc1nc2c([N+](=O)[O-])cccc2n2c(=O)n(-c3ccccc3)nc12` has an Activity (Bos taurus [4]) of 36% and an Activity [5] of 18%.
`O=c1n(-c2ccccc2)nc2c(NC3CCCC3)nc3c([N+](=O)[O-])cccc3n12` showed a Ki (Adenosine receptor A3) of 0.116 µM.
Compound `O=c1n(-c2ccccc2)nc2c(NC3CCCCC3)nc3c([N+](=O)[O-])cccc3n12` has a Ki (Adenosine receptor A3) of 0.281 µM.
For `O=C(c1ccccc1)N(C(=O)c1ccccc1)c1nc2ncccc2n2c(=O)n(-c3ccccc3)nc12`, the Ki (Adenosine receptor A3) was 0.335 µM, the Ki (Adenosine receptor A1 [1]) was 0.0707 µM and the Activity (Bos taurus [9]) was 12%.
In the case of `O=c1[nH]c2ncccc2n2c(=O)n(-c3ccc(F)cc3)nc12`, the Ki (Adenosine receptor A3) is reported as 0.59 µM, the Ki (Adenosine receptor A1 [1]) is reported as 0.306 µM and the Activity (Bos taurus [9]) is reported as 26%.
With `O=c1[nH]c2c([N+](=O)[O-])cccc2n2c(=O)n(-c3ccccc3)nc12` the Ki (Adenosine receptor A3) was 0.279 µM.
With `COc1ccc(-n2nc3c(NC(=O)c4ccccc4)nc4c([N+](=O)[O-])cccc4n3c2=O)cc1` the Activity [3] was 35% and the Activity (Bos taurus [4]) was 15%.
Compound `O=c1[nH]c2c([N+](=O)[O-])cccc2n2c(=O)n(-c3ccc(O)cc3)nc12` has an Activity [5] of 21%.
`O=C(Cc1ccccc1)Nc1nc2ncccc2n2c(=O)n(-c3ccccc3)nc12` showed a Ki (Adenosine receptor A3) of 0.0117 µM, an Activity [6] of 37% and a Ki (Adenosine receptor A2a [10]) of 0.208 µM. The Ki (Adenosine receptor A1 [1]) was 0.00715 µM and the Ki [2] was 0.414 µM.
Work on `O=c1n(-c2ccccc2)nc2c(NC3CCCCC3)nc3ncccc3n12` yielded a Ki (Adenosine receptor A3) of 0.0155 µM, an Activity [6] of 37% and a Ki (Adenosine receptor A2a [10]) of 0.211 µM. The Ki (Adenosine receptor A1 [1]) was 0.00038 µM and the Ki [2] was 0.199 µM.
`COc1ccc(-n2nc3c(N(C(=O)c4ccccc4)C(=O)c4ccccc4)nc4ncccc4n3c2=O)cc1` showed a Ki (Adenosine receptor A3) of 0.00775 µM, an Activity [6] of 0% and an Activity (Adenosine receptor A2a [7]) of 0%. The Activity [8] was 17% and the Activity (Bos taurus [9]) was 0%.
